In brackets after ≈: the same amount, converted by molar mass.
How the values were obtained:
[1] = Ferric reducing antioxidant potential; conditions: 30 min incubation at 37 °C, absorbance 593 nm
Summary of the method: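 FRAP reagent is 300 mM acetate buffer pH 3.6, 20 mM ferric chloride hexahydrate in water and 10 mM TPTZ in 40 mM HCl, combined 10:1:1 by volume (stock concentrations). Test compound at five concentrations (µg/ml) is added to the reagent in microplate wells, and absorbance is read after incubation. Run in triplicate.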

[2] = DPPH free radical scavenging assay; conditions: 0.3 mM DPPH, 30 min at 37 °C, absorbance 515 nm
Summary of the method: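 Test compound at four concentrations (µg/ml) in microplate wells, mixed with ethanolic DPPH. Blank is solvent alone with DPPH. Absorbance decrease is read after incubation. Run in triplicate and reported as the mean of three values.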

[3] = tested on: glutamate-induced neurotoxicity; conditions: concentrations ranging from 0.1 to 10 µM; cited from earlier work

Compound | FRAP [1] [mmol/g] | IC50 (DPPH radical scavenging activity) [2] [µg/mL] | attenuation of glutamate-induced neurotoxicity [3]
C[C@@H]1O[C@@H](OC[C@H]2O[C@@H](Oc3cc(O)c4c(=O)cc(-c5ccc(O)cc5)oc4c3)[C@H](O)[C@@H](O)[C@@H]2O)[C@H](O)[C@H](O)[C@H]1O [Isorhoifolin, isorhoifolin] | 7.67 | 1.37 (≈ 2.37 µM) | –
COc1cc(O)c2c(=O)c(OC)c(-c3ccc(O)cc3)oc2c1 [Jaranol, jaranol] | 1.5 | 12 (≈ 38.2 µM) | –
Cc1c(C)c2c(c(C)c1O)CC[C@@](C)(CCC[C@H](C)CCC[C@H](C)CCCC(C)C)O2 [α- tocopherol, α-tocopherol, reference compound] | 1.99 | 0.41 (≈ 0.952 µM) | –
C[C@@H]1O[C@@H](OC[C@H]2O[C@@H](OCCc3ccc(O)c(O)c3)[C@H](O)[C@@H](O[C@@H]3O[C@@H](C)[C@H](O)[C@@H](O)[C@H]3O)[C@@H]2OC(=O)/C=C/c2ccc(O)c(O)c2)[C@H](O)[C@H](O)[C@H]1O [Poliumoside, poliumoside] | 14.32 | 0.042 (≈ 0.0545 µM) | significantly attenuated glutamate-induced neurotoxicity
C[C@@H]1O[C@@H](O[C@@H]2[C@@H](O)[C@H](OCCc3ccc(O)c(O)c3)O[C@H](CO)[C@H]2OC(=O)/C=C/c2ccc(O)c(O)c2)[C@H](O)[C@H](O)[C@H]1O [Verbascoside, verbascoside] | 7.49 | 0.53 (≈ 0.849 µM) | –

Reference: paper PMC5048114 (Iranian Journal of Basic Medical Sciences, 2016)
